Among the data in ChEMBL document CHEMBL1287779, “Indium(III) chloride catalyzed three-component coupling reaction: a novel synthesis of 2-substituted aryl(indolyl)kojic acid derivatives as potent antifungal and antibacterial agents” (2010) are MIC and zone of inhibition values, retold here.

Structures are written as SMILES. Values after ≈ are worked out from the molar mass of the structure shown.

What all share (format): functional
The subject of one assay is Staphylococcus aureus. Nature of the assay: Antibacterial activity against Staphylococcus aureus MTCC 96 by broth dilution method. A digest of the protocol:
(§1)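 MIC determined by broth dilution following NCCL standards. Penicillin and streptomycin were tested in parallel under identical conditions.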

Assay [1] concerns Saccharomyces cerevisiae. Nature of the assay: Antifungal activity against Saccharomyces cerevisiae MTCC 36 assessed as zone of inhibition at 150 ug by agar well diffusion method. Particulars: read-out: IZ. A digest of the protocol:
(§2)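 Agar well diffusion on potato dextrose agar. Plates were spread with 0.5 mL of a week-old culture of the test organism, and 6 mm wells were cut with a cork borer. Compounds were dissolved in DMSO at different concentrations and added to the wells, with controls included. Plates were held at 27 °C for 48 h, and inhibition zone diameters were read in mm. Three to four replicates per treatment.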

The subject of another assay is Escherichia coli. The experiment in a line: Antibacterial activity against Escherichia coli MTCC 443 by broth dilution method. A digest of the protocol:
as §1

The test system of assay [2] is Staphylococcus epidermidis. The experiment in a line: Antibacterial activity against Staphylococcus epidermidis MTCC 2639 by broth dilution method. The essentials: as §1
The subject of assay [3] is Saccharomyces cerevisiae. The experiment in a line: Antifungal activity against Saccharomyces cerevisiae MTCC 36 assessed as zone of inhibition at 100 ug by agar well diffusion method. Particulars: read-out: IZ. The essentials: as §2
Another assay has as its system Pseudomonas aeruginosa. Nature of the assay: Antibacterial activity against Pseudomonas aeruginosa MTCC 741 by broth dilution method. The essentials: as §1
In a further assay the test system is Klebsiella pneumoniae. The experiment in a line: Antibacterial activity against Klebsiella pneumoniae MTCC 618 by broth dilution method. A digest of the protocol:
as §1

In another assay the test system is Bacillus subtilis. Nature of the assay: Antibacterial activity against Bacillus subtilis MTCC 441 by broth dilution method. The essentials: as §1
For assay [4], the system named is Aspergillus niger. The experiment in a line: Antifungal activity against Aspergillus niger MTCC 282 assessed as zone of inhibition at 150 ug by agar well diffusion method. As to conditions: read-out: IZ. The essentials: as §2
Assay [5] relates to Rhizopus arrhizus. The experiment in a line: Antifungal activity against Rhizopus oryzae MTCC 262 assessed as zone of inhibition at 150 ug by agar well diffusion method. Particulars: read-out: IZ. The essentials: as §2
Assay [6] concerns Diutina rugosa. The experiment in a line: Antifungal activity against Candida rugosa NCIM 3462 assessed as zone of inhibition at 150 ug by agar well diffusion method. As to conditions: read-out: IZ. A digest of the protocol:
as §2

The subject of assay [7] is Candida albicans. Nature of the assay: Antifungal activity against Candida albicans MTCC 227 assessed as zone of inhibition at 100 ug by agar well diffusion method. As to conditions: read-out: IZ. The essentials:
as §2

Assay [8] relates to Rhizopus arrhizus. Nature of the assay: Antifungal activity against Rhizopus oryzae MTCC 262 assessed as zone of inhibition at 100 ug by agar well diffusion method. Particulars: read-out: IZ. A digest of the protocol:
as §2

The subject of assay [9] is Aspergillus niger. The experiment in a line: Antifungal activity against Aspergillus niger MTCC 282 assessed as zone of inhibition at 100 ug by agar well diffusion method. As to conditions: read-out: IZ. A digest of the protocol:
as §2

The subject of assay [10] is Diutina rugosa. The experiment in a line: Antifungal activity against Candida rugosa NCIM 3462 assessed as zone of inhibition at 100 ug by agar well diffusion method. Particulars: read-out: IZ. A digest of the protocol:
as §2

For assay [11], the system named is Candida albicans. Nature of the assay: Antifungal activity against Candida albicans MTCC 227 assessed as zone of inhibition at 150 ug by agar well diffusion method. Particulars: read-out: IZ. The essentials: as §2

As for `COc1ccc(C(c2oc(CO)cc(=O)c2O)c2c[nH]c3ccc(Br)cc23)cc1` (stereo unspecified), the MIC was 18.8 µg/mL (≈ 41.1 µM) against Staphylococcus aureus; 37.5 µg/mL (≈ 82.2 µM) against Escherichia coli; 18.8 µg/mL (≈ 41.1 µM) in assay [2]; 37.5 µg/mL (≈ 82.2 µM) in the assay with Pseudomonas aeruginosa; 75 µg/mL (≈ 164 µM) against Klebsiella pneumoniae; 150 µg/mL (≈ 329 µM) against Bacillus subtilis. The zone of inhibition at 150 µg/disc is 16 mm in the assay with Saccharomyces cerevisiae [1]; 18 mm in the assay on Aspergillus niger [4]; 0 mm with Rhizopus arrhizus [5]; 19 mm in the assay on Diutina rugosa [6]; 18 mm with Candida albicans [11]. Moreover, the zone of inhibition at 100 µg/disc in the assay with Saccharomyces cerevisiae [3] is 10 mm; in the assay on Candida albicans [7] it was 13 mm; in the assay with Rhizopus arrhizus [8] it was 0 mm; in the assay on Aspergillus niger [9], 12 mm; in the assay with Diutina rugosa [10] it was 13 mm.
On to `COc1ccc(C(c2oc(CO)cc(=O)c2O)c2c[nH]c3ccccc23)cc1` (stereo unspecified), for which the MIC with Staphylococcus aureus was determined as 37.5 µg/mL (≈ 99.4 µM); against Escherichia coli, 150 µg/mL (≈ 397 µM); in assay [2], 18.8 µg/mL (≈ 49.7 µM); in the assay with Pseudomonas aeruginosa, 75 µg/mL (≈ 199 µM); in the assay with Klebsiella pneumoniae it was 75 µg/mL (≈ 199 µM); in the assay on Bacillus subtilis it was 150 µg/mL (≈ 397 µM). The zone of inhibition at 150 µg/disc is 0 mm in the assay with Saccharomyces cerevisiae [1]; 0 mm with Aspergillus niger [4]; 0 mm with Rhizopus arrhizus [5]; 9 mm in the assay with Diutina rugosa [6]; 0 mm with Candida albicans [11]. The zone of inhibition at 100 µg/disc with Saccharomyces cerevisiae [3] came to 0 mm; with Candida albicans [7], 0 mm; with Rhizopus arrhizus [8], 0 mm; in the assay with Aspergillus niger [9], 0 mm; with Diutina rugosa [10], 6 mm.
Regarding `COc1cc(C(c2oc(CO)cc(=O)c2O)c2c(C)[nH]c3ccccc23)ccc1O` (stereo unspecified), the minimum inhibitory concentration (MIC) (against Staphylococcus aureus; in the assay with Escherichia coli; in assay [2]; in the assay with Pseudomonas aeruginosa; in the assay on Klebsiella pneumoniae; against Bacillus subtilis) was 150 µg/mL (≈ 368 µM) each time. The zone of inhibition at 150 µg/disc in the assay on Saccharomyces cerevisiae [1], with Aspergillus niger [4], in the assay on Rhizopus arrhizus [5], with Diutina rugosa [6] and in the assay on Candida albicans [11] was 0 mm each time. Further, the zone of inhibition at 100 µg/disc with Saccharomyces cerevisiae [3], with Candida albicans [7], with Rhizopus arrhizus [8], with Aspergillus niger [9] and in the assay on Diutina rugosa [10] was 0 mm in each case.
Consider `O=c1cc(CO)oc(C(c2cccc(Oc3ccccc3)c2)c2c[nH]c3ccccc23)c1O` (stereo unspecified), for which the minimum inhibitory concentration (MIC) against Staphylococcus aureus amounted to 37.5 µg/mL (≈ 85.3 µM); in the assay on Escherichia coli, 75 µg/mL (≈ 171 µM); in [2] it was 18.8 µg/mL (≈ 42.7 µM); with Pseudomonas aeruginosa, 75 µg/mL (≈ 171 µM); in the assay on Klebsiella pneumoniae, 75 µg/mL (≈ 171 µM); in the assay with Bacillus subtilis, 150 µg/mL (≈ 341 µM). In addition, the zone of inhibition at 150 µg/disc in the assay on Saccharomyces cerevisiae [1] was 19 mm; in the assay on Aspergillus niger [4] it was 16 mm; in the assay with Rhizopus arrhizus [5], 10 mm; in the assay on Diutina rugosa [6], 18 mm; in the assay on Candida albicans [11], 19 mm. Besides, the zone of inhibition at 100 µg/disc in the assay with Saccharomyces cerevisiae [3] worked out at 14 mm; with Candida albicans [7] it was 14 mm; with Rhizopus arrhizus [8], 7 mm; in the assay with Aspergillus niger [9], 11 mm; in the assay on Diutina rugosa [10], 13 mm.
For `Cc1[nH]c2ccccc2c1C(c1cccc(Oc2ccccc2)c1)c1oc(CO)cc(=O)c1O` (stereo unspecified), the minimal inhibitory concentration (MIC) against Staphylococcus aureus came to 18.8 µg/mL (≈ 41.3 µM); in the assay on Escherichia coli it was 75 µg/mL (≈ 165 µM); in assay [2] it was 150 µg/mL (≈ 331 µM); against Pseudomonas aeruginosa, 75 µg/mL (≈ 165 µM); with Klebsiella pneumoniae, 75 µg/mL (≈ 165 µM); in the assay on Bacillus subtilis, 150 µg/mL (≈ 331 µM). Further, the zone of inhibition at 150 µg/disc in the assay on Saccharomyces cerevisiae [1] came out at 14 mm; with Aspergillus niger [4] it was 14 mm; in the assay on Rhizopus arrhizus [5] it was 0 mm; with Diutina rugosa [6], 16 mm; in the assay on Candida albicans [11] it was 14 mm. In addition, the zone of inhibition at 100 µg/disc in the assay on Saccharomyces cerevisiae [3] is 10 mm; in the assay with Candida albicans [7], 9 mm; in the assay on Rhizopus arrhizus [8], 0 mm; with Aspergillus niger [9], 9 mm; in the assay with Diutina rugosa [10] it was 11 mm.
On to `CCC(c1oc(CO)cc(=O)c1O)c1c(-c2ccccc2)[nH]c2ccccc12` (stereo unspecified), for which the MIC against Staphylococcus aureus was found to be 9.38 µg/mL (≈ 25 µM); in the assay with Escherichia coli it was 9.38 µg/mL (≈ 25 µM); in assay [2], 18.8 µg/mL (≈ 49.9 µM); in the assay on Pseudomonas aeruginosa, 37.5 µg/mL (≈ 99.9 µM); against Klebsiella pneumoniae, 75 µg/mL (≈ 200 µM); against Bacillus subtilis it was 18.8 µg/mL (≈ 49.9 µM). Besides, the zone of inhibition at 150 µg/disc with Saccharomyces cerevisiae [1] came out at 20 mm; in the assay on Aspergillus niger [4], 0 mm; in the assay with Rhizopus arrhizus [5], 0 mm; with Diutina rugosa [6] it was 0 mm; in the assay on Candida albicans [11] it was 0 mm. The zone of inhibition at 100 µg/disc came to 14 mm with Saccharomyces cerevisiae [3]; 0 mm in the assay on Candida albicans [7]; 0 mm in the assay with Rhizopus arrhizus [8]; 0 mm in the assay with Aspergillus niger [9]; 0 mm with Diutina rugosa [10].
